Measured values as given in ChEMBL document CHEMBL3352586, “Pyridyl benzamides as a novel class of potent inhibitors for the kinetoplastid Trypanosoma brucei” (J Med Chem, 2014).
Converted amounts (≈) assume the structure as drawn.

Assays:
[1] = system: Trypanosoma brucei brucei; assay: Antimicrobial activity against bloodstream form of Trypanosoma brucei brucei 427 at 10 uM after 48 hrs by alamar blue assay; assay type: functional; details: Trypanosoma brucei, 427, 48 h
[2] = system: L6; assay: Cytotoxicity against rat L6 cells after 70 hrs by alamar blue assay; assay type: cell-based; details: L6, 70 h
Summary of the method: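 Cytotoxicity on the rat skeletal myoblast L-6 strain, with podophyllotoxin as reference drug.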

[3] = system: Trypanosoma brucei brucei; assay: Antimicrobial activity against bloodstream form of Trypanosoma brucei brucei 427 after 48 hrs by alamar blue assay; assay type: functional, organism-based; details: Trypanosoma brucei, 427, 48 h
[4] = system: Leishmania donovani; assay: Antimicrobial activity against amastigote form of Leishmania donovani MHOM/ET/67/L82 after 70 hrs by alamar blue assay; assay type: functional, organism-based; details: MHOM/ET/67/L82, 70 h
Summary of the method: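 Leishmania donovani MHOM-ET-67/L82 axenic amastigotes, with miltefosine as reference drug.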

[5] = system: Plasmodium falciparum; assay: Antimicrobial activity against erythrocytic stage of Plasmodium falciparum NF54 infected in human washed RBC assessed as [3H]-hypoxanthine incorporation incubated for 48 hrs prior to [3H]-hypoxanthine addition measured after 24 hrs by liquid scintillation counting analysis; assay type: functional, organism-based
[6] = system: Trypanosoma brucei rhodesiense; assay: Antimicrobial activity against bloodstream form of Trypanosoma brucei rhodesiense STIB 900 after 70 hrs by alamar blue assay; assay type: functional, organism-based; details: STIB 900, 70 h
Summary of the method: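 Trypanosoma brucei rhodesiense STIB 900 bloodstream-form trypomastigotes, with melarsoprol as reference drug.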

[7] = Selectivity index, ratio of IC50 for HEK293 cells to IC50 for Trypanosoma brucei brucei 427; assay type: toxicity, cell-based; details: human, read-out: Ratio IC50
[8] = system: Trypanosoma cruzi; assay: Antimicrobial activity against amastigote form of Trypanosoma cruzi Tulahuen C2C4 infected in rat L6 cells after 96 hrs by microscopic analysis; details: Tulahuen C2C4, L6, 96 h
[9] = Kinetic solubility of the compound at 10 mg/ml at pH 6.5 by nephelometry; assay type: physicochemical; details: buffer, read-out: Kinetic_solubility
Summary of the method: (§1)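 Kinetic solubility was read by nephelometry at pH 2 and pH 6.5 and reported as μg/mL ranges.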

[10] = Kinetic solubility of the compound at 10 mg/ml at pH 2 by nephelometry; assay type: physicochemical; details: buffer, read-out: Kinetic_solubility; summary of the method: as §1
[11] = Plasma protein binding in human […] by chromatographic method; assay type: ADME, cell-free; details: read-out: PPB (converted)
Summary of the method: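 Human plasma protein binding was estimated by a chromatographic method.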

[12] = Partition coefficient, log D of the compound at pH 7.4 by HPLC method; assay type: physicochemical; details: octanol/water
Summary of the method: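 Distribution coefficient at pH 7.4 was measured chromatographically.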

[13] = system: Liver microsome; assay: Intrinsic clearance in human liver microsomes at 1 uM after 60 mins by LC-MS analysis; assay type: ADME; details: 1 h
Summary of the method: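 In vitro intrinsic clearance was measured in human liver microsomes and expressed per mg protein. A hepatic extraction ratio (E_H) was predicted from the in vitro data.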

Compound: Cc1ccccc1C(=O)Nc1ccccc1
- inhibition at 10 µM [1]: < 10%

Compound: Cc1cc(NC(=O)c2ccccc2C)no1
- inhibition at 10 µM [1]: < 10%

Compound: Cc1ccccc1NC(=O)c1ccccn1
- inhibition at 10 µM [1]: < 10%

Compound: Cc1ccccc1C(=O)Nc1ccc(Cl)cn1
- inhibition at 10 µM [1]: < 10%

Compound: Cc1ccccc1C(=O)Nc1nncs1
- inhibition at 10 µM [1]: < 10%

Compound: Cc1ccccc1C(=O)Nc1ccc(Br)cn1
- inhibition at 10 µM [1]: < 10%

Compound: Cc1ccccc1C(=O)Nc1ccc(Br)c(C)n1
- inhibition at 10 µM [1]: < 10%

Compound: Cc1ccccc1C(=O)Nc1nc[nH]n1
- inhibition at 10 µM [1]: < 10%

Compound: Cc1ccccc1C(=O)Nc1ccccn1
- IC50 [2]: 156 µM
- IC50 [3]: 3030 nM
- IC50 [4]: 48 µM
- inhibition at 10 µM [1]: 80%
- IC50 [5]: 36 µM
- IC50 [6]: 2100 nM
- selectivity ratio [7]: 27.5
- IC50 [8]: 152 µM

Compound: O=C(Nc1ccccn1)c1ccccc1-c1ccccc1
- inhibition at 10 µM [1]: < 10%

Compound: Cc1ccccc1C(=O)Nc1cccnn1
- inhibition at 10 µM [1]: < 10%

Compound: Cc1ccccc1C(=O)Nc1ccc(C#CCC(C)C)cn1
- inhibition at 10 µM [1]: 12%

Compound: CCC/C=C/c1ccc(NC(=O)c2ccccc2C)nc1
- inhibition at 10 µM [1]: 19%

Compound: Cc1ccccc1C(=O)Nc1ccc(-c2ccccc2)cn1
- inhibition at 10 µM [1]: 11%

Compound: Cc1ccccc1C(=O)Nc1cccc(OCC(C)C)n1
- inhibition at 10 µM [1]: < 10%

Compound: CCCCN(C(=O)c1ccccc1C)c1ccccn1
- inhibition at 10 µM [1]: 11%

Compound: CCCCCN(C(=O)c1ccccc1C)c1ccccn1
- inhibition at 10 µM [1]: 17%

Compound: O=C(Nc1ccccn1)c1ccccc1I
- inhibition at 10 µM [1]: 38%

Compound: O=C(Nc1ccccn1)c1ccccc1C(F)(F)F
- inhibition at 10 µM [1]: < 10%

Compound: COc1cccnc1NC(=O)c1ccccc1C
- inhibition at 10 µM [1]: < 10%

Compound: Cc1ccccc1C(=O)Nc1ncccc1C
- inhibition at 10 µM [1]: 34%

Compound: Cc1ccccc1C(=O)Nc1ncccc1F
- inhibition at 10 µM [1]: < 10%

Compound: Cc1ccccc1C(=O)Nc1ncccn1
- solubility kinetic [9]: 6.3 µg/mL (≈ 29.5 µM)
- solubility kinetic [10]: 6.3 µg/mL (≈ 29.5 µM)
- inhibition at 10 µM [1]: < 10%
- fraction unbound [11]: 0.024
- logD [12]: 3.9

Compound: Cc1ccccc1C(=O)Nc1cc(C#N)ccn1
- solubility kinetic [9]: 25 µg/mL (≈ 105 µM)
- IC50 [3]: 2300 nM
- solubility kinetic [10]: 50 µg/mL (≈ 211 µM)
- fraction unbound [11]: 0.359
- logD [12]: 2.8
- CLint [13]: 82 µL/min/mg

Compound: Cc1ccccc1C(=O)Nc1cnccn1
- inhibition at 10 µM [1]: 35%

Compound: Cc1ccccc1C(=O)Nc1cc(Br)ccn1
- IC50 [3]: 1800 nM
- selectivity ratio [7]: > 41

Compound: Cc1ccccc1C(=O)Nc1cc(F)ccn1
- IC50 [3]: 510 nM
- selectivity ratio [7]: 168

Compound: Cc1ccccc1C(=O)Nc1cc(C#CCC(C)C)ccn1
- IC50 [3]: 1100 nM
- selectivity ratio [7]: > 53

Compound: Cc1ccccc1C(=O)Nc1cc(-c2ccccc2)ccn1
- IC50 [2]: 70 µM
- IC50 [3]: 2000 nM
- IC50 [4]: > 124 µM
- IC50 [5]: 91 µM
- IC50 [6]: 970 nM
- selectivity ratio [7]: 31
- IC50 [8]: 66 µM

Compound: COc1ccc(NC(=O)c2ccccc2C)nc1
- solubility kinetic [9]: 12.5 µg/mL (≈ 51.6 µM)
- IC50 [3]: 3800 nM
- solubility kinetic [10]: > 100 µg/mL
- fraction unbound [11]: 0.399
- selectivity ratio [7]: > 22
- logD [12]: 2.5
- CLint [13]: 23 µL/min/mg

Compound: Cc1ccc(NC(=O)c2ccccc2C)nc1
- inhibition at 10 µM [1]: < 10%

Compound: Cc1ccccc1C(=O)Nc1ccncn1
- inhibition at 10 µM [1]: < 10%

Compound: Cc1ccccc1C(=O)Nc1ccc(C#N)cn1
- solubility kinetic [9]: 6.3 µg/mL (≈ 26.6 µM)
- solubility kinetic [10]: 6.3 µg/mL (≈ 26.6 µM)
- inhibition at 10 µM [1]: < 10%
- fraction unbound [11]: 0.025
- logD [12]: 3.9

Compound: COc1cccc(NC(=O)c2ccccc2C)n1
- inhibition at 10 µM [1]: < 10%

Compound: Cc1cccc(NC(=O)c2ccccc2C)n1
- inhibition at 10 µM [1]: < 10%

Compound: Cc1ccccc1C(=O)Nc1cccc(F)n1
- solubility kinetic [9]: > 100 µg/mL
- solubility kinetic [10]: > 100 µg/mL
- inhibition at 10 µM [1]: < 10%
- fraction unbound [11]: 0.33
- logD [12]: 3
- CLint [13]: 191 µL/min/mg

Compound: Cc1ccccc1C(=O)Nc1cccc(C#N)n1
- inhibition at 10 µM [1]: 11%

Compound: Cc1ccccc1C(=O)Nc1cccc(Cl)n1
- inhibition at 10 µM [1]: < 10%

Compound: Cc1ccccc1C(=O)Nc1cccc(Br)n1
- inhibition at 10 µM [1]: < 10%

Compound: Cc1ccccc1C(=O)Nc1cccc(-c2ccccc2)n1
- inhibition at 10 µM [1]: 33%

Compound: Cc1ccccc1C(=O)Nc1cccc(C#CCC(C)C)n1
- inhibition at 10 µM [1]: < 10%

Compound: CCC/C=C/c1cccc(NC(=O)c2ccccc2C)n1
- IC50 [3]: 6000 nM
- selectivity ratio [7]: > 3

Compound: Cc1ccccc1C(=O)Nc1cccc(C#Cc2ccccc2)n1
- inhibition at 10 µM [1]: < 10%

Compound: Cc1ccccc1C(=O)Nc1cccc(O)n1
- inhibition at 10 µM [1]: < 10%
